# Source: ChEMBL document CHEMBL1155077, “Kinesin spindle protein (KSP) inhibitors. 9. Discovery of (2S)-4-(2,5-difluorophenyl)-n-[(3R,4S)-3-fluoro-1-methylpiperidin-4-yl]-2-(hydroxymethyl)-N-methyl-2-phenyl-2,5-dihydro-1H-pyrrole-1-carboxamide (MK-0731) for the treatment of taxane-refractory cancer” (J Med Chem, 2008)
# Activity calls are given as the source filed them. No cut-off for these calls is given here.
# Key:
# [1] = molecular target: Kinesin-like protein KIF1B (Homo sapiens, UniProt O60333); experiment: Inhibition of cloned human Kif1B
# [2] = molecular target: T1, Kinesin heavy chain isoform 5A (Homo sapiens, UniProt Q12840); experiment: Inhibition of cloned human nKHC
# T1 sequence (Q12840 whole entry): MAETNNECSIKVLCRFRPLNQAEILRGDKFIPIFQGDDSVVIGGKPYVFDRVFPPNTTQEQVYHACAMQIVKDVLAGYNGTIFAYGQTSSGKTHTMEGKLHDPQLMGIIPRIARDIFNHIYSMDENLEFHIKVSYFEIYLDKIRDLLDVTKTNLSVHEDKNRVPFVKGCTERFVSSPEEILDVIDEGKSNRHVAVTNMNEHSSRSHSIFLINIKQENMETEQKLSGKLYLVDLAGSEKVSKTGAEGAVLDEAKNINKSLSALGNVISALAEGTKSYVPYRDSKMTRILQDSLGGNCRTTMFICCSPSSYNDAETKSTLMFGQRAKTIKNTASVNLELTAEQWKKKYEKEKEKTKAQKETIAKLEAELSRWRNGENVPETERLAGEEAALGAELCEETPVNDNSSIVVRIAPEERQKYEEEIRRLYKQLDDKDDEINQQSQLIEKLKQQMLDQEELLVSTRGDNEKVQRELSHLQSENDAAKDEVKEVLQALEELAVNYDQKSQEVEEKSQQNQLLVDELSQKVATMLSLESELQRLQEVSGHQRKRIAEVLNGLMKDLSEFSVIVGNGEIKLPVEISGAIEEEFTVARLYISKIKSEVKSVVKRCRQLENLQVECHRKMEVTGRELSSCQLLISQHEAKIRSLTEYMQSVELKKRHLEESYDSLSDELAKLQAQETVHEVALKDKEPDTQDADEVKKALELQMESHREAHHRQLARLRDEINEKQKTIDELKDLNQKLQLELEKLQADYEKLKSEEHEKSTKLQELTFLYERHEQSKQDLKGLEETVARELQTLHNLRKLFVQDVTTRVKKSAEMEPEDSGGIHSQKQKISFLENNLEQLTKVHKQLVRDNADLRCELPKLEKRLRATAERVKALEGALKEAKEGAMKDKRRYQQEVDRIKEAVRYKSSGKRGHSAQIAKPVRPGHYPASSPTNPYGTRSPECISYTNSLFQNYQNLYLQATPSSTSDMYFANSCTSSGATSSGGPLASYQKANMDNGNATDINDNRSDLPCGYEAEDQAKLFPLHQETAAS
# [3] = Clearance in rat at 1 mg/kg, iv; type: ADME, organism-based; parameters: dose 1 mg/kg, route intravenous; details: in vivo
# [4] = Dissociation constant, pKa by Sirius GLpKa titrator; type: physicochemical
# Outline: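 Potentiometric pKa measured on a Sirius GLpKa titrator; mean of n = 3 determinations unless marked as a single determination.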
# [5] = molecular target: Voltage-gated inwardly rectifying potassium channel KCNH2 (Homo sapiens, UniProt Q12809)
# [6] = molecular target: T2, Kinesin-like protein KIF2C (Homo sapiens, UniProt Q99661); experiment: Inhibition of cloned human MCAK
# T2 sequence (Q99661 whole entry): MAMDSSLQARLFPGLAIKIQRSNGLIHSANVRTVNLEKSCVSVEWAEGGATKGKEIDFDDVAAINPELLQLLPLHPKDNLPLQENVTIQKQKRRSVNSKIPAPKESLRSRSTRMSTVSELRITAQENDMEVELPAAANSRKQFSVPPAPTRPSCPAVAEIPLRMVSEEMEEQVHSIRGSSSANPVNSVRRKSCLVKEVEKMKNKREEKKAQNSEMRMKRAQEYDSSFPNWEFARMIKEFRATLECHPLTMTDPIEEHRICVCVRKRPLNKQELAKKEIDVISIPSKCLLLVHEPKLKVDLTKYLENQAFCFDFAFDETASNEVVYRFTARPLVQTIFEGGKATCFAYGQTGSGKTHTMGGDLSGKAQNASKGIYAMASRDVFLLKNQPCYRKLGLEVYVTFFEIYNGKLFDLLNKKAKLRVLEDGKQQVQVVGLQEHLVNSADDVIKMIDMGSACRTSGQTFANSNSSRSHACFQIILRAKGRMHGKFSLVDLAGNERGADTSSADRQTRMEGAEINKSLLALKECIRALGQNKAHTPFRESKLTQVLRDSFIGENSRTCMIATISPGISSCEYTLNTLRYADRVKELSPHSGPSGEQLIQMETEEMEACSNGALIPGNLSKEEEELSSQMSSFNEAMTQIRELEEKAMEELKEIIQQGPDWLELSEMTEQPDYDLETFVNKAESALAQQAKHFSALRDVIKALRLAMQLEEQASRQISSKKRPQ
# PTX10 = experiment: Inhibition of tumor growth in paclitaxel-resistant human PTX10 cells carries tubulin mutation xenografted clr:NU/NU-nuBR mouse assessed as change in tumor volume at 100 mg/kg, sc administered q4d x 3 dosing schedule relative to control
# [7] = molecular target: T3, Kinesin-like protein KIF23 (Homo sapiens, UniProt Q02241); experiment: Inhibition of cloned human MKLP1
# T3 sequence (Q02241 whole entry): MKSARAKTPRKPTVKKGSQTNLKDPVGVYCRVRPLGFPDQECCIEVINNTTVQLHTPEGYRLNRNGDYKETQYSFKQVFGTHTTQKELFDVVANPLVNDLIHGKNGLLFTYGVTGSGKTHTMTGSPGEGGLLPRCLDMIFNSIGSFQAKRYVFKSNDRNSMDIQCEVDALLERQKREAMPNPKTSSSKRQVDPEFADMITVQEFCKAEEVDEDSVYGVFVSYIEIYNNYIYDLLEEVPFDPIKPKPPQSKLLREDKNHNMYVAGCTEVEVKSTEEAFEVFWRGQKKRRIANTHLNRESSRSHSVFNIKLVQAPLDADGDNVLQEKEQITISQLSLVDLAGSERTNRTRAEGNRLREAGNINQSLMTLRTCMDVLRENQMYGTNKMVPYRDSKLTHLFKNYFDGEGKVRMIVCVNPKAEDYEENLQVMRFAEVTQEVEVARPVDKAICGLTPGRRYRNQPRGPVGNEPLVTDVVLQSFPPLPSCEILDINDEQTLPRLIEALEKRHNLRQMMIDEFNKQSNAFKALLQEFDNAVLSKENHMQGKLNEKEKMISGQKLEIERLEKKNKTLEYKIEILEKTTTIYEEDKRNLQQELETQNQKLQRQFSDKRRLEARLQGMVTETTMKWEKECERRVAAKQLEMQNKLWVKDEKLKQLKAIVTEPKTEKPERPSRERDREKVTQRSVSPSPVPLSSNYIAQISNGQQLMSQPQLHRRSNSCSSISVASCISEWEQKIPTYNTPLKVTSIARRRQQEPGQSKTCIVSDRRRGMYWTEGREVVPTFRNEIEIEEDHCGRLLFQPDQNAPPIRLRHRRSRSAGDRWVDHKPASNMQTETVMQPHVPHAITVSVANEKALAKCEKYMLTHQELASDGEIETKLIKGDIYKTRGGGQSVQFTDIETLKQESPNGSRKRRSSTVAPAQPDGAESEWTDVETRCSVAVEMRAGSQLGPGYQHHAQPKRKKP
# [8] = Clearance in rhesus monkey at 0.4 mg/kg, iv; type: ADME, organism-based, Macaca mulatta; parameters: dose 0.4 mg/kg, route intravenous; details: in vivo
# Sequence of Kinesin-like protein KIF1B (O60333 whole entry, canonical isoform): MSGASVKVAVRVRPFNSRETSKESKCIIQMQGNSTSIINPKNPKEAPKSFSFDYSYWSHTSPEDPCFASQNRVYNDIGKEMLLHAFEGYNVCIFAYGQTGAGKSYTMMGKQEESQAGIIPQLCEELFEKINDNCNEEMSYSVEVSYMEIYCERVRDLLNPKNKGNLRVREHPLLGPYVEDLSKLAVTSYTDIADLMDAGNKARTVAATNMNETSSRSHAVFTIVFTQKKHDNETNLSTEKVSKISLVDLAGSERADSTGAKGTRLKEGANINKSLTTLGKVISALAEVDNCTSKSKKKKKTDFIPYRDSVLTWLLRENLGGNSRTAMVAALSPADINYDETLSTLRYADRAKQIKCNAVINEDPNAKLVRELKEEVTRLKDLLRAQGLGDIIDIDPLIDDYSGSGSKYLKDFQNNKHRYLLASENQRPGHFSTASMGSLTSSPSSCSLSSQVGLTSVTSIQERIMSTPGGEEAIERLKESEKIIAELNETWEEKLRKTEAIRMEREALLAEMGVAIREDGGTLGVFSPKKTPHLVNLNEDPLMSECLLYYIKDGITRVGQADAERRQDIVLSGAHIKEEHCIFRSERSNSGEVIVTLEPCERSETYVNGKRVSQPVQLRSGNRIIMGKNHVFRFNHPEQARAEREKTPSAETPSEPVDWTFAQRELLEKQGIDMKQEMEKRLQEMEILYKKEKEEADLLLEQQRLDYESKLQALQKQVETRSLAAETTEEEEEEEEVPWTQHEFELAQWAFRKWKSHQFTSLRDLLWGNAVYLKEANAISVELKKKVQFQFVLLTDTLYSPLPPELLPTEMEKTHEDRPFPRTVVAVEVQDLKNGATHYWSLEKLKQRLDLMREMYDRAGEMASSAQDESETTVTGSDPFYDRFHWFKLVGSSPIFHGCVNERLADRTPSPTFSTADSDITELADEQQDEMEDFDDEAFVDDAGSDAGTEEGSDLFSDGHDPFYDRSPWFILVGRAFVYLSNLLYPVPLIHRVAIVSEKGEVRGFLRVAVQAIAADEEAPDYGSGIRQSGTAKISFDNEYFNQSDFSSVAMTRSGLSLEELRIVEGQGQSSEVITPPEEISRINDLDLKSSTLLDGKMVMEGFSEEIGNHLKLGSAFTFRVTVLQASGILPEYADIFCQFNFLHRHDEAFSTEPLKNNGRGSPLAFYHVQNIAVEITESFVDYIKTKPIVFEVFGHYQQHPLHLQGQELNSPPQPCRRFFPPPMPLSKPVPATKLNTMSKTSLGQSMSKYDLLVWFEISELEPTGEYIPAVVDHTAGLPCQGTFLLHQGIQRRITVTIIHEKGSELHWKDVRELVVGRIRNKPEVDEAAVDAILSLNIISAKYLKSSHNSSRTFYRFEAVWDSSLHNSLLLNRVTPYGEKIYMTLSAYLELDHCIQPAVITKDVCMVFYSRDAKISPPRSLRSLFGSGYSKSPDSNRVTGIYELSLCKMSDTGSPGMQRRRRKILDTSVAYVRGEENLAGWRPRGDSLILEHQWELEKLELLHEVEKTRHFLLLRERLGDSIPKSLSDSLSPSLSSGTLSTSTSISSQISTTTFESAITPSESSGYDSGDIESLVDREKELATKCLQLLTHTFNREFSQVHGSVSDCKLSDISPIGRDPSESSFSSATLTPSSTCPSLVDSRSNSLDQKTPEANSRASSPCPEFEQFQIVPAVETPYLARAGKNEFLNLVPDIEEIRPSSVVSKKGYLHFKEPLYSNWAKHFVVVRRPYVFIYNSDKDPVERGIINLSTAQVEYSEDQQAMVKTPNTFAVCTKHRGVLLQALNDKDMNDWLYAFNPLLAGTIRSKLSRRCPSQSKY
# Sequence of Voltage-gated inwardly rectifying potassium channel KCNH2 (Q12809 whole entry): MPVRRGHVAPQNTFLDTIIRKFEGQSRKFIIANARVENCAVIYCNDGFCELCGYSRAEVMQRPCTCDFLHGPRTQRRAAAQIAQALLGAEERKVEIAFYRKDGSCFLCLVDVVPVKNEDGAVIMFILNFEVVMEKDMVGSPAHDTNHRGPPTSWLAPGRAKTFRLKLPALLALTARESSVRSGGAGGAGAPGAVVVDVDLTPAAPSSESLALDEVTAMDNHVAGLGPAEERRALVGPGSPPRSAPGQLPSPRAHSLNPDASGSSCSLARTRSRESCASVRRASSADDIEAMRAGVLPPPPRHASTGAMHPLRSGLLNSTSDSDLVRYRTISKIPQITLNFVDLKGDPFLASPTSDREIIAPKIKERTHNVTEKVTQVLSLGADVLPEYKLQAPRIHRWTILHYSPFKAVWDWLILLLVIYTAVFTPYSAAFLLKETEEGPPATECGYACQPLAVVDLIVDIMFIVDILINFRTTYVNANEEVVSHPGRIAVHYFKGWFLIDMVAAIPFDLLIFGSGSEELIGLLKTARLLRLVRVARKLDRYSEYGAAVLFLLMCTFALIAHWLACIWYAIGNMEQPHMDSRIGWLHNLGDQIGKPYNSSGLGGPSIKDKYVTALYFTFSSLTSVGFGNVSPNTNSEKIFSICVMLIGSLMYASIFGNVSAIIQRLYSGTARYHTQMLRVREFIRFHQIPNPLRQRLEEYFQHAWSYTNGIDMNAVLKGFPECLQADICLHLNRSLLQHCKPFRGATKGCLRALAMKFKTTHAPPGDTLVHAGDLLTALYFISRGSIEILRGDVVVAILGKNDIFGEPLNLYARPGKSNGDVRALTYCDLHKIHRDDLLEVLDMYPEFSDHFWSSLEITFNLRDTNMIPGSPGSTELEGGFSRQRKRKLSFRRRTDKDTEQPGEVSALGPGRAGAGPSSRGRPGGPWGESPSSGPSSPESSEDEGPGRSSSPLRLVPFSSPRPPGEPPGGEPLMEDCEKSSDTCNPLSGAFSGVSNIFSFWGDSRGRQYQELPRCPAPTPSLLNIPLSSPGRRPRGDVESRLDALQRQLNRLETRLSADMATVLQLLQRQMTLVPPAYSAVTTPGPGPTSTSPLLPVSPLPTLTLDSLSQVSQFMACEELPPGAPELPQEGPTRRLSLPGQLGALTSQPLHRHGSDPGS
structure (smiles),measurement,setting,value
CN1CC[C@H](N(C)C(=O)N2CC(c3cc(F)ccc3F)=C[C@@]2(CO)c2ccccc2)[C@H](F)C1,IC50,[1],> 50 µM
same,IC50,[2],> 50 µM
same,clearance,[3],66.7 mL/min/kg
same,pKa,[4],7.6
same,IC50,[5],20.5 µM
same,IC50,[6],> 50 µM
same,Activity,PTX10,Active
same,IC50,[7],> 50 µM
same,clearance,[8],23.1 mL/min/kg
